Measured values reported in ChEMBL document CHEMBL2176883, “Aminopiperidine sulfonamide Cav2.2 channel inhibitors for the treatment of chronic pain” (J Med Chem, 2012).

Experiments:
[1] = target: T1, Voltage-dependent N-type calcium channel subunit alpha-1B (Homo sapiens, UniProt Q00975); assay: Inhibition of Cav2.2 expressed HEK293 cells assessed as inhibition of calcium flux by FLIPR assay in presence of 30 mM of potassium; assay type: cell-based
In short: (§1)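 Calcium influx was read with a calcium-sensitive dye on FLIPR Tetra in CBK cells expressing α1B-1, α2-δ and β3a with Kir2.3. Cells were preincubated with compound in 30 mM K+, then channels were opened by 1:1 addition of 140 mM K+ solution. Compounds were screened at 1 μM, then titrated over 10 points (0.001–30 μM) in quadruplicate, mean ± SD. Values are averages of n ≥ 3.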
Target sequence in this assay (Q00975 whole entry): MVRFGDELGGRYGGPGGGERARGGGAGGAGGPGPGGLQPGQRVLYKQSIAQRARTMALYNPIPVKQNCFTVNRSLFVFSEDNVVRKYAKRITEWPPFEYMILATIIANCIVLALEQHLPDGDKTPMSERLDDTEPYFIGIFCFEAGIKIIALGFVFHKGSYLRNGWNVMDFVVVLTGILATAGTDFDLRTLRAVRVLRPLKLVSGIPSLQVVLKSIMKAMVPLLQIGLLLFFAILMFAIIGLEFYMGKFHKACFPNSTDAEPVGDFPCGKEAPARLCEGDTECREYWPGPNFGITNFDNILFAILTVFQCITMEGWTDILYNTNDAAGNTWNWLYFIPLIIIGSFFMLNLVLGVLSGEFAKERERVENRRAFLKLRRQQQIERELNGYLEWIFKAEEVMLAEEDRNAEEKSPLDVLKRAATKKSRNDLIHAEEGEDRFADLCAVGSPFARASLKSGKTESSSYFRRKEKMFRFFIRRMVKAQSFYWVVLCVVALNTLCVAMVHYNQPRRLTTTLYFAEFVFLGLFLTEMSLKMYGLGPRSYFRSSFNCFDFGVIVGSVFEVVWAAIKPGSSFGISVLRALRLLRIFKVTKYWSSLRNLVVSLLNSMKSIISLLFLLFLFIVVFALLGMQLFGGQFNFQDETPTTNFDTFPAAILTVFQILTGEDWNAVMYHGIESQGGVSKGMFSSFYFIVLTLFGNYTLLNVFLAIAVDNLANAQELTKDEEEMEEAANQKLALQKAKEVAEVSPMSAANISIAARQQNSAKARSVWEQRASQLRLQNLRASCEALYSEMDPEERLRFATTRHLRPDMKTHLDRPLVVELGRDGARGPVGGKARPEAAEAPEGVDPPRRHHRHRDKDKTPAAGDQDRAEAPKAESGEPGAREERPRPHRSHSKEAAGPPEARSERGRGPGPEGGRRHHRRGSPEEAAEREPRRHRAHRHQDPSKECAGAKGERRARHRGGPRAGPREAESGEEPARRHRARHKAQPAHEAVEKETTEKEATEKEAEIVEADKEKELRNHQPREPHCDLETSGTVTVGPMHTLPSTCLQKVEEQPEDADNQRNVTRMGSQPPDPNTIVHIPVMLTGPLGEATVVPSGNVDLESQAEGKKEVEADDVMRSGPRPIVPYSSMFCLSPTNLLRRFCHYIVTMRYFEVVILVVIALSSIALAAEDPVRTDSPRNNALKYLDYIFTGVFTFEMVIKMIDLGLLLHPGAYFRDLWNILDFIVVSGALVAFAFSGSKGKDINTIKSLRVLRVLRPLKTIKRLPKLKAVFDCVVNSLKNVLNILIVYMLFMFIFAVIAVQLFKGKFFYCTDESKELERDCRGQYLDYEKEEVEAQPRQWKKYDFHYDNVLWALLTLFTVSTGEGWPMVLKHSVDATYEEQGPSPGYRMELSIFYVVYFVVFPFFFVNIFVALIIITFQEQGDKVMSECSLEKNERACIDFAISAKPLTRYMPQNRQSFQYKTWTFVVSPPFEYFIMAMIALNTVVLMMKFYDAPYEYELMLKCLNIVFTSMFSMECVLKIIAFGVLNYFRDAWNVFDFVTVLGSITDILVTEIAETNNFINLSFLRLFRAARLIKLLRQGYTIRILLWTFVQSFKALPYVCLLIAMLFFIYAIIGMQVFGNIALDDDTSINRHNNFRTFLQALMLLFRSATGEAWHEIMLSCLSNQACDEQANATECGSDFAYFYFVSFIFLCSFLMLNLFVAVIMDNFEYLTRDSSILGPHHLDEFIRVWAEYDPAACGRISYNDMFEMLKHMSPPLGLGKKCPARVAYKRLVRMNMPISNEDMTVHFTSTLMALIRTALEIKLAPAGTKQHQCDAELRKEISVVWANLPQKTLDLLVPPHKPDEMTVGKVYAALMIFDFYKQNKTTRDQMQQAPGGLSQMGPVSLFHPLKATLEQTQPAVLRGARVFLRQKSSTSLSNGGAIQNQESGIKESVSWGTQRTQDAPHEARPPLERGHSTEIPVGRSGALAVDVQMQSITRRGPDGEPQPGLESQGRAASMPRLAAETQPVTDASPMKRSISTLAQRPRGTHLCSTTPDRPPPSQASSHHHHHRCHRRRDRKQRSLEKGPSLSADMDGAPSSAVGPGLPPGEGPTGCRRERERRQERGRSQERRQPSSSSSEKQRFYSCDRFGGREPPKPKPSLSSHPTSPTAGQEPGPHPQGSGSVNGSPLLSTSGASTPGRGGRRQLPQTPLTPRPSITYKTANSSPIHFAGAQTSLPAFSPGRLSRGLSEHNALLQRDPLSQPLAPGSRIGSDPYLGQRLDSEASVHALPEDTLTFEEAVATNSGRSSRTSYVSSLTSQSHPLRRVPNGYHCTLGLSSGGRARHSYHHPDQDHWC

[2] = target: T2, hERG (Homo sapiens, UniProt Q12809); assay: Displacement of [35S]-MK-0499 from human ERG at 1 uM; conditions: probe [35S]-MK-0499
In short: (§2)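 hERG binding was measured as displacement of 35S-labeled MK-0499 at single test concentrations.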

[3] = target: T3, Cav1.2 (Homo sapiens, UniProt Q13936); assay: Inhibition of Cav1.2 assessed as inhibition of calcium flux at 3 uM by cell based FLIPR assay
T3 sequence (Q13936 whole entry): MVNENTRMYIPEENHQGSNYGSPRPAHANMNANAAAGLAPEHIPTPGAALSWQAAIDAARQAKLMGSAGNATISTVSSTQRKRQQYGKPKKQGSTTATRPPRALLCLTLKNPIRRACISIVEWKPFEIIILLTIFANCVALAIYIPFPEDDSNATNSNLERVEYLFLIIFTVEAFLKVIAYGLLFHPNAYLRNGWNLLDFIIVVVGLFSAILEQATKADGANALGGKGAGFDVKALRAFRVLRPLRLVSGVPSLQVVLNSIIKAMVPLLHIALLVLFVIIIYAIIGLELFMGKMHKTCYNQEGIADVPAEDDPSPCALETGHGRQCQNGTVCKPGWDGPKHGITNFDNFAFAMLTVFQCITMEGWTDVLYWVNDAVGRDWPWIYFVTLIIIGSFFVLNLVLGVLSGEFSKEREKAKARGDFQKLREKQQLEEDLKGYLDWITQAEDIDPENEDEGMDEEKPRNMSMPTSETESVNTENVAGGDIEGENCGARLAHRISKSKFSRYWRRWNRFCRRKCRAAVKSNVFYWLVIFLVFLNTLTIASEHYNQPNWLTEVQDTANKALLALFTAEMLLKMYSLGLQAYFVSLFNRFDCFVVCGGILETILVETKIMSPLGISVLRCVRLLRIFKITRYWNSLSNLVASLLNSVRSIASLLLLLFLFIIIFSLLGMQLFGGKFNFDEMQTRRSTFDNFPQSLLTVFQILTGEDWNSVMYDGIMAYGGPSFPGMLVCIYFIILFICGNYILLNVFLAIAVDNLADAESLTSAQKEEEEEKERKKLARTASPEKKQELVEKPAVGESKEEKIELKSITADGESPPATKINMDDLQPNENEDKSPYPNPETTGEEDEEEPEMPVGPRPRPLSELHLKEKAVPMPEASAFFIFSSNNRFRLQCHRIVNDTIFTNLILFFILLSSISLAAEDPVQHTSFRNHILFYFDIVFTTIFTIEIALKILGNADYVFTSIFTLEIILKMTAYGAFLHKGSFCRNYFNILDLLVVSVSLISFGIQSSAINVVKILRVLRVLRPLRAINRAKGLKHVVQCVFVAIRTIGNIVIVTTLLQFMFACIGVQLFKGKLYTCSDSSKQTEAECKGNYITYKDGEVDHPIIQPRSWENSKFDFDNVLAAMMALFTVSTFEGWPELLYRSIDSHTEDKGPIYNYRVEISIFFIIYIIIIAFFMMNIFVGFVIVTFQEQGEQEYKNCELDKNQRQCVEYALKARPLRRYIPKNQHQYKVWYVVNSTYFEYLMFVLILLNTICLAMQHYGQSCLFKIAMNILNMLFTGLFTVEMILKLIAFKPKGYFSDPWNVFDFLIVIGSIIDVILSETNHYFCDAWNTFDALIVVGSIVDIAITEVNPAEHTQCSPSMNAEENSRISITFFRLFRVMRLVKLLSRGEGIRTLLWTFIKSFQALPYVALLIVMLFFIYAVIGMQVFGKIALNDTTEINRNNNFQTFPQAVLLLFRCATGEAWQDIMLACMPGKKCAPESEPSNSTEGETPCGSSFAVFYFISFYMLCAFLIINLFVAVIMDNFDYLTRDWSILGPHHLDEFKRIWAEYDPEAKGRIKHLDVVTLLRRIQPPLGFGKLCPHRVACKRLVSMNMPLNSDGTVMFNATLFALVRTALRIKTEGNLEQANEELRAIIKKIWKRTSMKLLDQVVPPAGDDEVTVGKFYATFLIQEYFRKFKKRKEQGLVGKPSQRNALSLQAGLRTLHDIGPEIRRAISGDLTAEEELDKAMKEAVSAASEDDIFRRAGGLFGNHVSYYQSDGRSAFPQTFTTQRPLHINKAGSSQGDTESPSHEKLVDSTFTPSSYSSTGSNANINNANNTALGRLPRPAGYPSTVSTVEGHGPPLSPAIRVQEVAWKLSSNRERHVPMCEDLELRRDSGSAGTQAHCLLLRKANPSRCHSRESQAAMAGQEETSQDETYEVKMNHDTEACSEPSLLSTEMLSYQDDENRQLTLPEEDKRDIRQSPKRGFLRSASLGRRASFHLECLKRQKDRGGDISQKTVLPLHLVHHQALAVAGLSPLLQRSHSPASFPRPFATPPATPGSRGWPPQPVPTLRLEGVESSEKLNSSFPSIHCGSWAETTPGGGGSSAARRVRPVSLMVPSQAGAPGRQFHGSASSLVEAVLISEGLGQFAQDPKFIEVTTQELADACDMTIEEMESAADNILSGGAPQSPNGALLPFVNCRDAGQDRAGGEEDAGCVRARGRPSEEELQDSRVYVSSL
In short: (§3)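 Cav1.2 counterscreen using a related calcium-influx FLIPR assay, run as % inhibition at single concentrations or as a titration.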

[4] = target: T2, hERG; assay: Displacement of [35S]-MK-0499 from human ERG at 10 uM; conditions: probe [35S]-MK-0499; in short: as §2
[5] = target: T3, Cav1.2; assay: Inhibition of Cav1.2 assessed as inhibition of calcium flux at 1 uM by cell based FLIPR assay; in short: as §3
[6] = Metabolic stability in human liver microsomes assessed as compound remaining at 1 uM after 1 hr; assay type: ADME, Microsome; conditions: read-out: Stability
In short: (§4)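 Compound at 1 μM was incubated with human or rat liver microsomes (1 mg/mL) for 1 h, and the percentage of parent remaining was determined.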

[7] = Plasma concentration in rat complete Freund's adjuvant-induced pain model at 30 mg/kg, po after 3 hrs; assay type: ADME, organism-based; parameters: dose 30 mg/kg, route oral
In short: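 Satellite rats in CFA inflammatory pain study, 30 mg/kg po; plasma exposure (μM) at 3 h, n = 2, standard deviation.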

[8] = Half life in rat at 3 mg/kg, po and 1 mg/kg, iv; assay type: ADME, organism-based; conditions: in vivo
In short: (§5)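 Rat pharmacokinetics from iv and po arms: 0.6 mg/kg iv with 1.8 mg/kg po, or 1 mg/kg iv with 3 mg/kg po. AUC was normalized to po dose (μM·h·kg/mg). Clearance (mL/min/kg) and half-life come from the iv arm, and F% is oral bioavailability.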

[9] = tested on: Rattus norvegicus; assay: Dose normalized AUC in rat at 3 mg/kg, po and 1 mg/kg, iv; assay type: ADME, organism-based; conditions: in vivo; in short: as §5
[10] = Metabolic stability in rat liver microsomes assessed as compound remaining at 1 uM after 1 hr; assay type: ADME, Microsome; conditions: read-out: Stability; in short: as §4
[11] = tested on: Rattus norvegicus; assay: Antinociceptive activity in rat assessed as reversal of complete Freund's adjuvant-induced pain at 30 mg/kg, po after 3 hrs; assay type: functional
In short: (§6)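 In the rat CFA inflammatory pain model, compound was given orally at 30 mg/kg and allodynia was read at 1 and 3 h postdose. Average % reversal = (postdose − predose)/(preinjury − predose) for each rat, n = 6. Plasma exposure at 3 h was measured in satellite rats (n = 2).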

[12] = tested on: Rattus norvegicus; assay: Antinociceptive activity in rat assessed as reversal of complete Freund's adjuvant-induced pain at 30 mg/kg, po after 1 hr; assay type: functional; in short: as §6
[13] = Oral bioavailability in rat at 3 mg/kg; assay type: ADME, organism-based; conditions: in vivo; in short: as §5
[14] = Plasma clearance in rat at 3 mg/kg, po and 1 mg/kg, iv; assay type: ADME, organism-based; in short: as §5
[15] = target: T1, Voltage-dependent N-type calcium channel subunit alpha-1B; assay: Inhibition of Cav2.2 expressed HEK293 cells assessed as inhibition of calcium flux at 1 uM by FLIPR assay; assay type: cell-based; in short: as §1
Target sequence in this assay (Q00975 whole entry, looked up): as the sequence (Q00975 whole entry) above

[16] = target: T1, Voltage-dependent N-type calcium channel subunit alpha-1B; assay: Inhibition of Cav2.2 expressed HEK293 cells assessed as inhibition of calcium flux by FLIPR assay in presence of 4 mM of potassium; assay type: cell-based
In short: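 HEK-293-derived CBK cells coexpress α1B-1, α2-δ and β3a with Kir2.3. Compound was incubated in 4 mM K+ bath, holding about −90 mV. Ca2+ influx was read with a Ca-sensitive dye on FLIPR Tetra. Ten-point titrations ran 0.001–30 μM in quadruplicate, averaged ± SD to give IC50.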
Target sequence in this assay (Q00975 whole entry): as above

[17] = tested on: Rattus norvegicus; assay: Analgesic activity in rat SNL neuropathic pain model assessed as reversal of mechanical allodynia at 10 mg/kg, po after 1 hr; assay type: functional
[18] = tested on: Mus musculus; assay: Antinociceptive activity in Cav2.2 expressing wild type mouse SNL neuropathic pain model assessed as reversal of mechanical allodynia at 30 mg/kg, po after 2 hrs; assay type: functional
In short: (§7)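 Cav2.2+/+ and Cav2.2−/− mice underwent spinal nerve ligation, then got a single 30 mg/kg oral dose. Mechanical allodynia was scored 2 h postdose.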

[19] = tested on: Mus musculus; assay: Antinociceptive activity in Cav2.2 deficient mouse SNL neuropathic pain model assessed as reversal of mechanical allodynia at 30 mg/kg, po after 2 hrs; assay type: functional; in short: as §7
[20] = tested on: Rattus norvegicus; assay: Analgesic activity in rat SNL neuropathic pain model assessed as reversal of mechanical allodynia at 10 mg/kg, po after 3 hrs; assay type: functional
[21] = Plasma concentration in rat SNL neuropathic pain model at 10 mg/kg, po after 3.5 hrs; assay type: ADME, organism-based; parameters: dose 10 mg/kg, route oral
[22] = tested on: Rattus norvegicus; assay: Antinociceptive activity in rat assessed as reversal of complete Freund's adjuvant-induced pain at 10 mg/kg, po after 3 hrs; assay type: functional
In short: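 Rats had complete Freund's adjuvant-induced inflammatory pain and got oral dosing. Allodynia was read at 1 and 3 h postdose. Percent reversal per rat = (postdose − predose)/(preinjury − predose). Groups had at least six animals, reported as mean + SEM.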

## CS(=O)(=O)c1ccc(F)cc1C(=O)N1CCC(N(C2CC2)S(=O)(=O)c2cc(C(F)(F)F)ccc2F)CC1
[1]
  IC50: 2500 nM

## CN(C)c1cccc(C(=O)N2CCC(N(C3CC3)S(=O)(=O)c3cccc(C(F)(F)F)c3)CC2)c1
[2]
  inhibition at 1 µM: 0%
[3]
  inhibition at 3 µM: 63%
[4]
  inhibition at 10 µM: 51%
[1]
  IC50: 240 nM
[5]
  inhibition at 1 µM: 40%

## CS(=O)(=O)c1ccccc1C(=O)N1CCC(N(C2CC2)S(=O)(=O)c2cccc(C(F)(F)F)c2)CC1
[6]
  remaining at 1 h, 1 µM: 73%
[2]
  inhibition at 1 µM: 1%
[7]
  concentration at 3 h: 2.4 µM
[3]
  inhibition at 3 µM: 39%
[8]
  half-life: 54.6 min
[9]
  AUC/dose: 1.06 µM·kg·h/mg
[10]
  remaining at 1 h, 1 µM: 45%
[11]
  Activity: 45%
[12]
  Activity: 47%
[4]
  inhibition at 10 µM: 67%
[1]
  IC50: 660 nM
[13]
  bioavailability: 100%
[14]
  clearance: 36 mL/min/kg
[5]
  inhibition at 1 µM: 19%

## CS(=O)(=O)c1cccc(C(=O)N2CCC(N(C3CC3)S(=O)(=O)c3cccc(C(F)(F)F)c3)CC2)c1
[15]
  inhibition: 15%

## C[C@@H](O)[C@@H]1NC(=O)[C@H](Cc2ccc(O)cc2)NC(=O)[C@@H]2C[C@@H](O)CN2C(=O)[C@H](CC(N)=O)NC(=O)[C@@H]2CSSC[C@@H]3NC(=O)[C@H](CO)NC(=O)[C@H](CO)NC(=O)CNC(=O)[C@@H]4C[C@@H](O)CN4C(=O)[C@H](CO)NC(=O)[C@H](CCCCN)NC(=O)[C@@H](N)CSSC[C@H](NC(=O)[C@H](CSSC[C@@H](C(=O)N[C@@H](Cc4ccc(O)cc4)C(N)=O)NC(=O)[C@H](CCCN=C(N)N)NC(=O)[C@H](CCCCN)NC1=O)NC(=O)[C@H](CC(N)=O)NC(=O)[C@H](Cc1ccc(O)cc1)NC(=O)[C@H](CO)NC(=O)[C@H]([C@@H](C)O)NC(=O)[C@@H]1C[C@@H](O)CN1C(=O)[C@H](CO)NC3=O)C(=O)N[C@@H](CCCN=C(N)N)C(=O)N[C@@H](CO)C(=O)N2
[16]
  IC50: 20 nM
[1]
  IC50: 40 nM

## COc1ccc2cc([C@H](C)C(=O)O)ccc2c1 [NAPROXEN]
[17]
  Activity: 47%

## COc1cccc(OC)c1CN1CCC(N(C2CC2)S(=O)(=O)c2cccc(C(F)(F)F)c2)CC1
[2]
  inhibition at 1 µM: 70%
[1]
  IC50: 60 nM

## NCC1(CC(=O)O)CCCCC1 [GABAPENTIN]
[18]
  Activity: 71%
[19]
  Activity: 48%

## O=C(c1cccc(OC(F)(F)F)c1)N1CCC(N(C2CC2)S(=O)(=O)c2cccc(C(F)(F)F)c2)CC1
[2]
  inhibition at 1 µM: 4%
[3]
  inhibition at 3 µM: 78%
[4]
  inhibition at 10 µM: 72%
[1]
  IC50: 370 nM
[5]
  inhibition at 1 µM: 60%

## CS(=O)(=O)c1ccc(C(=O)N2CCC(N(C3CC3)S(=O)(=O)c3cccc(C(F)(F)F)c3)CC2)cc1
[15]
  inhibition: 52%

## NS(=O)(=O)c1cccc(C(F)(F)F)c1
[20]
  Activity: 36%
[21]
  concentration at 3.5 h: 35.6 µM
[11]
  Activity: 44%
[12]
  Activity: 53%
[17]
  Activity: 27%

## CC(C)C[C@H](CN)CC(=O)O [PREGABALIN]
[22]
  Activity: 58%
